ChEMBL document CHEMBL4823271, “Synthesis and structure-activity relationship of new chalcone linked 5-phenyl-3-isoxazolecarboxylic acid methyl esters potentially active against drug resistant Mycobacterium tuberculosis” (Eur J Med Chem, 2021)
In brackets after ≈: the same amount, converted by molar mass. Activity calls are given as the source filed them. The rule behind the calls is not given here.

Legend:
[1] = Selectivity index, ratio of CC50 for African green monkey Vero cells to MIC for Antitubercular activity against Mycobacterium tuberculosis H37Rv; assay type: toxicity; details: read-out: Selectivity Index
Summary of the method: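 Selectivity index calculated as Vero CC50 (MTT, 72 h) divided by the H37Rv MIC from the resazurin broth microdilution assay.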

[2] = system: Mycobacterium tuberculosis; test: Antitubercular activity against Mycobacterium tuberculosis H37Rv assessed as bacterial growth inhibition after 7 days by broth microdilution assay; assay type: functional; details: 168 h, dose 0.03-64 µg/ml, time 7 day
Summary of the method: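 Compounds were tested in broth microdilution from 64 downward, incubated 37 °C for 7 days, then resazurin (PrestoBlue) added. MIC is the lowest concentration preventing the blue-to-pink change, run in triplicate, reporting the value obtained at least twice of three.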

[3] = Cytotoxicity against African green monkey vero cells assessed as reduction in cell viability measured after 72 hrs by MTT assay; assay type: cell-based; details: chlorocebus sabaeus
Summary of the method: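 Vero cells seeded at ~10³ cells/well and grown 24 h at 37 °C, 5% CO₂, then exposed to compound (100 to 5 mg/l) for 72 h. MTT was added […] for 4 h and formazan dissolved in DMSO. CC50 is the lowest concentration giving 50% viability reduction. Doxorubicin was the positive control, run in triplicate.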

[4] = system: Mycobacterium tuberculosis; test: Antimycobacterial activity against Mycobacterium tuberculosis H37Rv ATCC 27294 assessed as reduction in bacterial growth incubated for […] by broth microdilution assay; assay type: functional
[5] = system: Mycobacteroides chelonae; test: Antimycobacterial activity against Mycobacterium chelonae ATCC 35752 assessed as visible growth inhibition incubated for 16 to 18 hrs; assay type: functional, organism-based; details: time 16-18 hrs
[6] = system: Mycolicibacterium fortuitum; test: Antimycobacterial activity against Mycobacterium fortuitum ATCC 6841 assessed as visible growth inhibition incubated for 16 to 18 hrs; assay type: functional, organism-based; details: time 16-18 hrs
[7] = system: Mycobacteroides abscessus; test: Antimycobacterial activity against Mycobacterium abscessus ATCC 19977 assessed as visible growth inhibition incubated for 16 to 18 hrs; assay type: functional, organism-based; details: time 16-18 hrs

Compound | selectivity ratio [1] | MIC [2] [µg/mL] | CC50 at 72 h [3] [µg/mL] | MIC [4] [µg/mL] | Activity [5] | Activity [6] | Activity [7] | MIC90 [2] [µg/mL]
CC(C)Cc1ccc(C(=O)/C=C/c2ccc(C(=O)O)cc2)cc1 | < 10 | 32 (≈ 104 µM) | < 10 | – | – | – | – | –
CO[C@H]1/C=C/O[C@@]2(C)Oc3c(C)c(O)c4c(O)c(c(/C=N/N5CCN(C)CC5)c(O)c4c3C2=O)NC(=O)/C(C)=C\C=C\[C@H](C)[C@H](O)[C@@H](C)[C@@H](O)[C@@H](C)[C@H](OC(C)=O)[C@@H]1C [RIFAMPIN] | – | 0.03 (≈ 0.0365 µM) | – | 0.06 (≈ 0.0729 µM) | – | – | – | –
COC(=O)c1cc(-c2cccc(NC(=O)c3ccc(/C=C/C(=O)c4cccc(F)c4)cc3)c2)on1 | > 20 | 2 (≈ 4.25 µM) | > 40 | – | inactive | inactive | inactive | –
COC(=O)c1cc(-c2cccc(NC(=O)c3ccc(/C=C/C(=O)c4ccccc4O)cc3)c2)on1 | – | 16 (≈ 34.2 µM) | – | – | inactive | inactive | inactive | –
COC(=O)c1cc(-c2cccc(NC(=O)c3ccc(/C=C/C(=O)c4cccnc4)cc3)c2)on1 | – | 64 (≈ 141 µM) | – | – | inactive | inactive | inactive | –
COC(=O)c1cc(-c2cccc(NC(=O)c3ccc(/C=C/C(=O)c4ccc(OC)cc4)cc3)c2)on1 | > 2.5 | 4 (≈ 8.29 µM) | > 10 | – | inactive | inactive | inactive | –
COC(=O)c1cc(-c2cccc(NC(=O)c3ccc(/C=C/C(=O)c4ccccc4OC)cc3)c2)on1 | > 40 | 1 (≈ 2.07 µM) | > 40 | – | inactive | inactive | inactive | –
COC(=O)c1cc(-c2cccc(NC(=O)c3ccc(/C=C/C(=O)c4ccccc4Br)cc3)c2)on1 | > 40 | 1 (≈ 1.88 µM) | > 40 | – | inactive | inactive | inactive | –
COC(=O)c1cc(-c2cccc(NC(=O)c3ccc(/C=C/C(=O)c4ccc(C)c(F)c4)cc3)c2)on1 | > 25 | 2 (≈ 4.13 µM) | > 50 | – | inactive | inactive | inactive | –
COC(=O)c1cc(-c2cccc(NC(=O)c3ccc(OCc4ccc(Cl)cc4)cc3)c2)on1 | > 80 | 1 (≈ 2.16 µM) | > 80 | – | inactive | inactive | inactive | –
O=C(/C=C/c1c[nH]c2ccccc12)c1cccs1 | – | 49.9 (≈ 197 µM) | – | – | – | – | – | –
COC(=O)c1cc(-c2cccc(NC(=O)c3ccc(/C=C/C(=O)c4ccccc4)cc3)c2)on1 | > 50 | 1 (≈ 2.21 µM) | > 50 | – | inactive | inactive | inactive | –
COC(=O)c1cc(-c2cccc(NC(=O)c3ccc(C4OC4C(=O)c4ccc(Cl)cc4)cc3)c2)on1 (stereo not drawn) | > 5 | 4 (≈ 7.95 µM) | > 20 | – | inactive | inactive | inactive | –
COC(=O)[C@H](NC(=O)c1cc(COc2ccc3sc(C)nc3c2)on1)c1ccccc1 | – | 0.61 (≈ 1.39 µM) | – | – | – | – | – | –
CN[C@@H]1[C@H](O[C@H]2[C@H](O[C@H]3[C@H](O)[C@@H](O)[C@H](N=C(N)N)[C@@H](O)[C@@H]3N=C(N)N)O[C@@H](C)[C@]2(O)C=O)O[C@@H](CO)[C@H](O)[C@H]1O [STREPTOMYCIN] | – | 0.5 (≈ 0.86 µM) | – | 2 (≈ 3.44 µM) | – | – | – | –
O=C(/C=C/c1ccc([N+](=O)[O-])o1)c1ccc(N2CCCCC2)cc1 | – | 0.06 (≈ 0.184 µM) | – | – | – | – | – | –
CCCOc1ccc(C(=O)/C=C/c2ccc(C(=O)O)cc2)cc1 | < 10 | 32 (≈ 103 µM) | < 10 | – | – | – | – | –
COC(=O)c1cc(-c2cccc(NC(=O)/C=C/c3ccc(Cl)cc3)c2)on1 | – | 2 (≈ 5.22 µM) | – | – | inactive | inactive | inactive | –
CCOC(=O)c1cc(COc2cc(C(F)(F)F)nc3cc(C(F)(F)F)cc(C(F)(F)F)c23)on1 | – | 0.39 (≈ 0.776 µM) | – | – | – | – | – | –
COC(=O)c1cc(-c2cccc(NC(=O)c3ccc(/C=C/C(=O)c4cccc(C(F)(F)F)c4)cc3)c2)on1 | > 20 | 1 (≈ 1.92 µM) | > 20 | – | inactive | inactive | inactive | –
O=C(O)c1ccc(/C=C/C(=O)c2ccc(Cl)cc2)cc1 | < 10 | 4 (≈ 14 µM) | < 10 | – | – | – | – | –
O=C(/C=C/c1ccc(-n2ccnc2)cc1)c1ccc(OCc2cc(F)ccc2F)cc1 | – | 0.78 (≈ 1.87 µM) | – | – | – | – | – | –

Compound | selectivity ratio [1] | MIC [2] [µg/mL] | CC50 at 72 h [3] [µg/mL] | MIC [4] [µg/mL] | Activity [5] | Activity [6] | Activity [7] | MIC90 [2] [µg/mL]
COC(=O)c1cc(-c2cccc(NC(=O)c3ccc(/C=C/C(=O)c4ccc(OC)c([N+](=O)[O-])c4)cc3)c2)on1 | > 40 | 1 (≈ 1.9 µM) | > 40 | – | inactive | inactive | inactive | –
CCOC(=O)c1cc(-c2cccc(OCc3cccc(C(F)(F)F)c3)c2)on1 | – | 0.23 (≈ 0.588 µM) | – | – | – | – | – | –
COC(=O)c1cc(-c2cccc(NC(=O)c3ccc(/C=C/C(=O)c4ccc(Br)cc4)cc3)c2)on1 | > 2 | 1 (≈ 1.88 µM) | > 20 | – | inactive | inactive | inactive | –
COc1ccc(OC)c(/C=C/C(=O)c2ccc(Nc3ccnc4cc(Cl)ccc34)cc2)c1 | – | 3.12 (≈ 7.01 µM) | – | – | – | – | – | –
COC(=O)c1cc(-c2cccc(NC(=O)c3ccc(/C=C/C(=O)c4cc(F)ccc4F)cc3)c2)on1 | > 40 | 1 (≈ 2.05 µM) | > 40 | – | inactive | inactive | inactive | –
COC(=O)c1cc(-c2cccc(NC(=O)c3ccc(/C=C/C(=O)c4ccc([N+](=O)[O-])cc4)cc3)c2)on1 | > 10 | 2 (≈ 4.02 µM) | > 20 | – | inactive | inactive | inactive | –
COC(=O)c1cc(-c2cccc(NC(=O)c3ccc(/C=C/C(=O)c4cccc(Br)c4)cc3)c2)on1 | > 25 | 4 (≈ 7.53 µM) | > 100 | – | inactive | inactive | inactive | –
O=C(O)c1ccc(C(=O)/C=C/c2ccc3ccccc3c2)cc1 | – | 0.5 (≈ 1.65 µM) | – | – | – | – | – | –
CCOC(=O)c1cc(/C=C/c2c(Cl)cncc2Cl)on1 | – | 0.18 (≈ 0.575 µM) | – | 0.5 (≈ 1.6 µM) | – | – | – | –
COC(=O)c1cc(-c2cccc(NC(=O)c3ccc(/C=C/C(=O)c4cc(OC)c(OC)c(OC)c4)cc3)c2)on1 | > 50 | 1 (≈ 1.84 µM) | > 50 | – | inactive | inactive | inactive | –
COC(=O)c1cc(-c2cccc(NC(=O)c3ccc(/C=C/C(=O)c4ccc(C)c([N+](=O)[O-])c4)cc3)c2)on1 | > 20 | 4 (≈ 7.82 µM) | > 80 | – | inactive | inactive | inactive | –
COC(=O)c1cc(-c2cccc(NC(=O)c3ccc(/C=C/C(=O)c4ccc(F)cc4)cc3)c2)on1 | > 5 | 4 (≈ 8.5 µM) | > 20 | – | inactive | inactive | inactive | –
COC(=O)c1cc(-c2cccc(NC(=O)c3ccc(/C=C/C(=O)c4cccc(OC)c4)cc3)c2)on1 | > 50 | 2 (≈ 4.15 µM) | > 100 | – | inactive | inactive | inactive | –
COC(=O)c1cc(-c2cccc(NC(=O)c3ccc(/C=C/C(=O)c4ccc(OC)c(OC)c4)cc3)c2)on1 | > 50 | 1 (≈ 1.95 µM) | > 50 | – | inactive | inactive | inactive | –
Cc1ccc(Nc2nc(-c3cc(C(=O)Nc4ccccn4)no3)c(C)s2)cc1 | – | – | – | – | – | – | – | 0.06 (≈ 0.153 µM)
COC(=O)c1cc(-c2cccc(NC(=O)c3ccc(/C=C/C(=O)c4cccc([N+](=O)[O-])c4)cc3)c2)on1 | > 20 | 2 (≈ 4.02 µM) | > 40 | – | inactive | inactive | inactive | –
COC(=O)c1cc(-c2cccc(NC(=O)c3ccc(/C=C/C(=O)c4ccc(O)cc4)cc3)c2)on1 | – | > 64 | – | – | inactive | inactive | inactive | –
CCOC(=O)c1cc(-c2cccc(NC(=O)c3cccc(C(F)(F)F)c3)c2)on1 | – | 64 (≈ 158 µM) | – | – | – | – | – | –
COC(=O)c1cc(-c2cccc(NC(=O)c3ccc(/C=C/C(=O)c4cccs4)cc3)c2)on1 | – | 32 (≈ 69.8 µM) | – | – | inactive | inactive | inactive | –
CCOC(=O)c1nnn(-c2cccc(NC(=O)c3ccc(/C=C/C(=O)c4ccc(Cl)cc4)cc3)c2)c1C | – | > 64 | – | – | – | – | inactive | –
COC(=O)c1cc(-c2cccc(NC(=O)c3ccc(/C=C/C(=O)c4ccc5c(c4)OCO5)cc3)c2)on1 | > 20 | 2 (≈ 4.03 µM) | > 40 | – | inactive | inactive | inactive | –
